# Bioassay records (PubChem)
# Compounds with a hit are over-represented: about 12% of the library has one in this group of screens.
# Wee1 degr inh: human Wee1 degradation inhibition, primary screen. P30291. HeLa Luc-Wee1K328M stability, luciferase luminescence; 100% = proteasome inhibitor MG132 effect. reporter increase, % at 5 µM. 220,000 compounds, 1.2% hits. AID 1321;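 active = activation above the mean of all tested compounds plus 3 SD, set per screening run, cut at about 8.8% in these data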;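 note: cells exposed to compound for 20 h before luminescence read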
# CHOP inhibitor: blocks CHOP induction under ER stress; 220,000 compounds, 3.8% hits; inhibition, % at 10 µM; CHO-K1 CHOP-promoter luciferase, tunicamycin-induced, 15-18 h;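 active = compounds that reduced the stress-induced luciferase reporter signal by more than about 70% of percent inhibition, limit read from the data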
# PKD1 kinase inh: inhibitors of human PKD1 kinase; inhibition, % (no concentration beside the values); PKD1 kinase fluorescence polarization assay; 200,000 compounds, 0.056% hits; Q15139
# Target sequence (Q15139 whole entry, looked up): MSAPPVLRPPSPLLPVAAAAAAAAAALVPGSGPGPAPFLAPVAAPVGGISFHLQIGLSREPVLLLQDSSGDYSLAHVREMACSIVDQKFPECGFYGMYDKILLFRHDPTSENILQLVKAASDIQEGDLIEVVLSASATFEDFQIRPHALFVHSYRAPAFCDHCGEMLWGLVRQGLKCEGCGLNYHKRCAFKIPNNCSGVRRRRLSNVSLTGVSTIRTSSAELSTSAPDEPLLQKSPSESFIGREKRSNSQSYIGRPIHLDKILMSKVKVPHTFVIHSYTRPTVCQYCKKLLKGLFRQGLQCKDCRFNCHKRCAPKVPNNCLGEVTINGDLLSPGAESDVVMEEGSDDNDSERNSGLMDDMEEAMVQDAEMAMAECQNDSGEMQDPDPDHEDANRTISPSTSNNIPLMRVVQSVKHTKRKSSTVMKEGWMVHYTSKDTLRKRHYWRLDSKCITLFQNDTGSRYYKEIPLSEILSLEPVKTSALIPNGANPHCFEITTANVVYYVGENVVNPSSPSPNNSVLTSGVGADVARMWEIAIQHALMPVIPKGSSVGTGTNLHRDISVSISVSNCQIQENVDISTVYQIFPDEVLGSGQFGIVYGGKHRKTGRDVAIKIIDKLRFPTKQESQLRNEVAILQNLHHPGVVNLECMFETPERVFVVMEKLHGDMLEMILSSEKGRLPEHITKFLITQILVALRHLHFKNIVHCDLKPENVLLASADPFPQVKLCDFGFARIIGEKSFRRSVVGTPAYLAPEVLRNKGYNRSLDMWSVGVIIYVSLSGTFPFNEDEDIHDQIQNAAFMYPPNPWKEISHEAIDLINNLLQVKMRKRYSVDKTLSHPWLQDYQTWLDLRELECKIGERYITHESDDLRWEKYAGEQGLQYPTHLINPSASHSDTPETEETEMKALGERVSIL
# Rad51 HR inh: blocks human Rad51 in homologous recombination. inhibition, % at 10 µM. AID 1385. 200,000 compounds, 0.085% hits. hRad51 DNA strand exchange, fluorescence dequenching. Q06609;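 active = inhibition above 40% at the single screening dose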
#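 Assay system: Human Rad51 nucleoprotein filaments preassembled on unlabelled ssDNA | Reagent: Donor/quencher-labelled 47-bp dsDNA substrate | Doses: One concentration, 10 µM final | Times: 37 °C 15-min filament assembly, 30-min compound preincubation, 15-min exchange | Technique: Fluorescein emission 520 nm, excitation 485 nm | Benchmarks: Plate control and blank wells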
# Arbovirus anti: blocks arbovirus infection. 200,000 compounds, 0.37% hits. inhibition, % at 10 µM. AID 1251. arbovirus infection cell-based antiviral screen; in the data active = inhibition above about 30%
# Lmaj promast: reduces viability of Leishmania major promastigotes | inhibition, % at 10 µM | AID 1063 | resazurin fluorescence viability | 200,000 compounds, 9% hits;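 note: promastigotes grown with compound for 44 hours at 28 °C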
# CHOP inh conf: confirmation of CHOP induction inhibitors; shares compounds with CHOP inhibitor; CHO-CHOP promoter luciferase reporter, tunicamycin-induced, luminescence; inhibition, % at 10 µM; 2,100 compounds, 45% hits; AID 504437;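 active = mean of three repeat readings of reporter signal inhibition above a set limit, cut at about 70% in these data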
# Numbers stand for hits; – = inactive; · = not tested or not shown. Cut-off read from the data, not from the text of the source, unless noted: active = inhibition above about 50%; inactive = the rest.
SMILES,Wee1 degr inh,CHOP inhibitor,PKD1 kinase inh,Rad51 HR inh,Arbovirus anti,Lmaj promast,CHOP inh conf
CC(C)c1nnc(NC(=O)c2c(O)c3cccc4c3n(c2=O)CCC4)s1,–,104,–,–,–,72,109
CC(=O)N(C)c1ccc(NC(=O)c2ccc([N+](=O)[O-])cc2Cl)cc1,–,–,–,–,–,–,·
CCOC(=O)Cc1cc(=O)n2[nH]cc(-c3ccc(Cl)cc3)c2n1,–,–,–,–,–,–,·
Cc1c(Br)c([N+](=O)[O-])nn1CCCC(=O)NC(C)c1ccccc1 (stereo unspecified),–,–,–,–,–,–,·
CCOC(=O)C1(Cc2cccc(OC)c2)CCN(Cc2cnc(C)s2)CC1,–,–,–,–,–,–,·
COc1ccc(CCn2c(C)c(C(C)=O)c3cc(OC(=O)c4ccco4)ccc32)cc1OC,–,–,–,–,–,–,·
COc1ccc(/C=N/NC(=O)COc2ccccc2-c2ccccc2)cc1,–,106,–,–,–,–,–
O=S(=O)(Nc1ccc(-c2csc(-c3ccccc3)n2)cc1)c1ccc(F)cc1,–,105,–,–,–,–,–
CCOc1ccccc1OCC(=O)NNC(=O)Cn1cnc2c1c(=O)n(C)c(=O)n2C,–,–,–,–,–,–,·
CN1CCC(OC(=O)c2ccco2)CC1,–,–,–,–,–,–,·
COC(=O)[C@@]1(Cc2ccc(F)cc2)[C@H]2c3cc(C(=O)N4CCCC4)n(CCO)c3C[C@H]2CN1C(=O)c1ccccc1,–,–,–,–,–,–,·
C=C(C)COc1ccc(-c2[nH]ncc2Oc2ccccc2OCC)c(O)c1,–,107.0,–,–,–,–,106.6
O=C(/C=C/c1ccc(-c2ccccc2)o1)c1ccccc1,–,97.6,–,·,–,–,–
O=C(CNC(=S)NC(=O)c1cccc([N+](=O)[O-])c1)c1ccccc1,–,–,–,–,–,–,·
CC(NC(=O)/C(C#N)=C/c1ccc(Cl)c([N+](=O)[O-])c1)c1ccccc1 (stereo unspecified),–,105.3,–,–,–,100.4,94.0
CCCCC1=CC2=CC(=O)C(C)(OC(=O)c3ccc(Cl)nc3)C(=O)C2=CO1 (stereo unspecified),·,·,·,–,·,·,·
COc1ccc(CC(=O)NNC2=Nc3cccc4cccc2c34)cc1,–,100,·,–,·,·,–
O=C(Nc1ccc(Cl)cc1)c1cccs1,–,–,–,–,–,–,·
CC1(C)CC(=O)C2=C(C1)OC1=C(C2)C(=O)CC(C)(C)C1,–,–,–,–,–,–,·
Cc1cc(C)c2c(CC(=O)Nc3ccc(Cl)cn3)coc2c1,–,97.2,–,·,–,–,–
COCCCNC(=O)c1ccc(Cn2c(=O)c3ccccc3n(CC(=O)NCCc3ccc(OC)c(OC)c3)c2=O)cc1,–,–,–,–,–,–,·
CCn1c(C)nc2cc(-c3nnc(-c4c(-c5ccccc5)noc4C)o3)ccc21,–,102,–,–,–,–,85
CC(C)NC(=O)c1ccccc1NC(=O)/C=C/c1cccc([N+](=O)[O-])c1,–,107.4,–,–,–,–,111.2
Cc1cccc2c1N1C(=O)c3c(C(=O)O)cccc3C1CC2C (stereo unspecified),–,–,–,–,–,–,·
COc1ccc(CNC(=O)c2sc3nc4c(c(C(F)(F)F)c3c2N)CCC4)cc1,–,–,–,–,–,–,·
SMILES,Wee1 degr inh,CHOP inhibitor,PKD1 kinase inh,Rad51 HR inh,Arbovirus anti,Lmaj promast,CHOP inh conf
Cc1cccc2cc(C#N)c(NCCCNS(=O)(=O)c3ccc(Cl)cc3)nc12,–,104,·,–,·,·,–
Cc1ccc(C)c(C(=O)Cn2ncc(Cl)c(Cl)c2=O)c1,–,111,–,·,–,95,–
COc1ccc2c(c1)c1ncn(CCN3CCCC3)c(=O)c1n2C,–,101.2,–,–,–,–,–
CCOC(=O)c1c(-c2ccccc2)nnn1-c1nc(OCC)nc(N2CCCCC2)n1,–,101,–,–,–,–,–
Cc1cc(C)c(S(=O)(=O)Nc2cccc(/C=C/C(=O)O)c2)c(C)c1,–,–,–,·,–,–,·
CCN(Cc1cc2ccccc2[nH]c1=O)C(=O)c1cccc([N+](=O)[O-])c1,–,–,·,·,·,·,·
COc1ccnc(CS(=O)c2nc3cc(OC(F)F)ccc3[nH]2)c1OC (stereo unspecified),·,·,·,–,·,·,·
O=C(Nc1ccc(OC(F)F)cc1)Nc1cccc(C(F)(F)F)c1,–,110.1,–,–,–,–,85.6
Cc1ccc(C(C)C)c(OCC(=O)N/N=C/C2CCCCC2)c1,9.2,101,–,–,–,–,70
COc1ccc(OC)c2sc(NC(=O)c3ccc(Cl)s3)nc12,–,103,–,–,–,–,86
CCCn1c(=O)c(C(=O)N/N=C/c2ccccc2F)c(O)c2ccccc21,–,–,–,–,–,–,·
C=C(C)COc1ccc(-c2n[nH]c(C)c2Oc2ccccc2OC)c(O)c1,–,106.9,–,–,–,75.8,114.8
c1ccc(-n2ncc3cccnc32)cc1,–,–,·,–,·,·,·
Cc1cc(C)c2nc(-c3ccccn3)cc(C(=O)Nc3cc(C)on3)c2c1,–,101.1,–,–,–,–,98.6
O=C(C[n+]1ccc(-c2nnc3n2CCCCC3)cc1)c1ccc(Cl)cc1,–,–,·,–,·,·,·
Cc1ccc2oc(=O)c3cnn(CC(=O)N4CCc5ccccc5C4)c3c2c1,·,–,–,–,–,–,·
CC[N+]1(CC(O)COC2CC(C)CC(C)(C)C2)CCOCC1 (stereo unspecified),–,–,·,–,·,·,·
O=C(c1ccccc1)c1cccn1CC(=O)N1CCCCCC1,–,–,–,–,–,–,·
COCC(=O)N1CCN(c2cccc(C(F)(F)F)c2)CC1,–,–,–,–,–,–,·
CCCCOc1ccc(S(=O)(=O)Nc2ccc(NC(C)=O)cc2)cc1,–,–,–,–,–,–,·
Cc1ccc(-n2[nH]c(C)c(C=Nc3ccc4[nH]c(=O)[nH]c4c3)c2=O)cc1,–,103,–,–,–,–,–
Cc1ccc(NC(=O)CSC2=C(C#N)C(c3ccco3)C3=C(CC(C)(C)CC3=O)N2)cc1 (stereo unspecified),–,100,–,–,–,–,–
COC(=O)c1cc(OC)c(OC)cc1NC(=O)c1cc(C(C)(C)C)oc1C,–,–,·,–,·,·,·
CCc1ccc2c(c1)C(c1ccc([N+](=O)[O-])cc1)=NNC(c1ccc(C)cc1)=N2,–,97.2,–,–,–,85.0,83.0
